Activity calls are given as the source filed them.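 How the source made its calls, unless noted: active means current rise at least 3 SD above the untreated control mean in each of two repeat wells; inactive means the rest.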
These molecules were tested against Potassium voltage-gated channel subfamily KQT member 2 (Rattus norvegicus) (UniProt O88943) (assay: KCNQ2 thallium flux enhancement – KCNQ2-CHO-K1 cells, selectivity assay for KCNQ1 potentiator project (AID 493009;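 active means mean duplicate potentiation above the buffer control mean plus 5 SD of buffer wells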;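 further: assay conditions were tuned for KCNQ1 rather than KCNQ2 modulators; signal is max minus min fluorescence divided by baseline after thallium stimulus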)). Conditions: FluxOR thallium flux fluorescence, at 10 µM; active compounds read high, scaled: buffer 0, activator control 100.
Potassium voltage-gated channel subfamily KQT member 2 (Rattus norvegicus), sequence (O88943 whole entry, looked up): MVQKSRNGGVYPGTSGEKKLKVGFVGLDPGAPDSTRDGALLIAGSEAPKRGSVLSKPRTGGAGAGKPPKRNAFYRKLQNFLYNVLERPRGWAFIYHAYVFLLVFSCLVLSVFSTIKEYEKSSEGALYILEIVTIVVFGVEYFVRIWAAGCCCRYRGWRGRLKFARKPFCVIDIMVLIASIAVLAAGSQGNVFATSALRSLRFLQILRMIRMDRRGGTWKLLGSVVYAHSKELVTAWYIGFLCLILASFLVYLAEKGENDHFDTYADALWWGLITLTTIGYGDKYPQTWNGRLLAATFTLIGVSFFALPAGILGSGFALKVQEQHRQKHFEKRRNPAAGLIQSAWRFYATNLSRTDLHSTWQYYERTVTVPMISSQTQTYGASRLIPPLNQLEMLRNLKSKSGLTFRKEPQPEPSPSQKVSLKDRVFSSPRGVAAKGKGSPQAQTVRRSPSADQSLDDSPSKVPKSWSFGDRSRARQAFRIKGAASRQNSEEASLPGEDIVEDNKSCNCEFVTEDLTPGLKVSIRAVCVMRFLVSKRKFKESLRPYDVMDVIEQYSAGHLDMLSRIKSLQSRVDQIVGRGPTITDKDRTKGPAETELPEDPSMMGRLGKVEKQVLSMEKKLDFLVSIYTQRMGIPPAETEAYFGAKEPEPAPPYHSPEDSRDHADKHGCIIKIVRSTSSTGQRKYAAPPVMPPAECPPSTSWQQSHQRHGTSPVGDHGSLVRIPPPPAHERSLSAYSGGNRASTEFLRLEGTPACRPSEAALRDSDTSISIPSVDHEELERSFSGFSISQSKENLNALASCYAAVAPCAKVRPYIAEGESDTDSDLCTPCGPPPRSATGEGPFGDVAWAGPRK
`CN1CCN(c2cc(N3CCCC3)c([N+](=O)[O-])cc2F)CC1` was tested, and the outcome was “inactive”. In the case of `CC1(C)C[C@H]2C=C(C=O)[C@]3(C=O)C[C@]3(C)[C@H]2C1`, the outcome is reported as “inactive”. For `O=c1c(C=NCCN2CCNCC2)c(O)n(C2CCCCC2)c(=O)n1C1CCCCC1`, the outcome was “inactive”. For `COc1cc(-n2c(=S)[nH]c3ccccc3c2=O)c(Cl)cc1Cl`, the outcome was “inactive”. With `c1ccc2c(c1)Sc1ccccc1N2CC1CN2CCC1CC2` (stereo not drawn) the outcome was “inactive”. `COc1ccc(C(=O)OC2CC[C@@]3(C)C4CCC5[C@]6(O)CC(O)[C@@]7(O)C(CN8CC(C)CCC8[C@@]7(C)O)[C@]6(O)C[C@@]53O[C@]24O)cc1OC` (stereo partly drawn) was tested, and the potentiation was 160% (active). With `CC/C(=C\C=C\[C@@H]1C=C[C@@H]2CCC[C@H]2[C@@H]1C(=O)c1ccc[nH]1)[C@@H]1O[C@@H]([C@@H](C)C(=O)O)CC[C@@H]1C` the potentiation was 442% (active). `O=C1NC(=O)N(Cc2ccc(F)cc2)C(=O)/C1=C/c1cccs1` was tested, and the outcome was “inactive”. In the case of `Brc1ccc2c(c1)C(OC1CN3CCC1CC3)c1ccccc1CS2` (stereo not drawn), the outcome is reported as “inactive”. In the case of `C/C1=C\[C@@H](C)C/C=C/[C@H]2[C@@H]3O[C@]3(C)[C@@H](C)[C@H]3[C@H](Cc4c[nH]c5ccccc45)NC(=O)[C@]32C(=O)/C=C/C(=O)[C@@H]1O`, the outcome is reported as “inactive”. With `O=[N+]([O-])c1cccc(C2N3CCCN23)c1` (stereo not drawn) the outcome was “inactive”. `CC(=O)OC(C)(C)/C=C/C(=O)C(C)(O)C1[C@H](O)C[C@@]2(C)C3CC=C4C(CC[C@@H](O)C4(C)C)[C@]3(CO)C(=O)C[C@]12C` (stereo partly drawn) was tested, and the outcome was “inactive”. For `COc1ccc2c(c1)/C(=C/c1cnc[nH]1)C(=O)N2`, the outcome was “inactive”. `Nc1ncnc2c1ccn2[C@@H]1O[C@H](CO)[C@@H](O)[C@H]1O` was tested, and the outcome was “inactive”. `CCN(CC)C(=O)c1ccc(NC(=O)CSc2nnnn2-c2cc(OC)ccc2OC)cc1` was tested, and the outcome was “inactive”. For `CCOP(=S)(OCC)c1ccc(N(C)C)cc1`, the outcome was “inactive”. With `CCOC(=O)C1C(=O)NC2(C)CC1c1cc(OC)ccc1O2` (stereo not drawn) the outcome was “inactive”. In the case of `O=C(c1ccc(-c2ccccc2)cc1)C1CCCN(Cc2ccn[nH]2)C1` (stereo not drawn), the outcome is reported as “inactive”. With `O=C(O)c1cccc2c1NC(c1cccc([N+](=O)[O-])c1)C1CC(Sc3ccccc3[N+](=O)[O-])C(Cl)C21` (stereo not drawn) the outcome was “inactive”. `CCOP1(=S)Oc2cc3c(cc2C(C(=O)OC)(C(F)(F)F)O1)OCO3` (stereo not drawn) was tested, and the outcome was “inactive”. For `CC1(C)CSC(=NCc2ccccc2)N1`, the outcome was “inactive”. `CN1CCC(c2c[nH]c3ccccc23)C1` (stereo not drawn) was tested, and the outcome was “inactive”. For `N#CCCn1cc(C(=O)Nc2ccccc2Cl)c(-c2ccc(F)cc2)n1`, the potentiation was 144% (active). For `CC1=CC2/C=C(\C)CCC(O)C(O)/C=C/C(=O)C23C(=O)NC(CC(C)C)C3C1C` (stereo not drawn), the outcome was “inactive”. With `Cc1nc2ccccc2c(=O)n1/N=C/c1cc(Br)cc(Br)c1O` the outcome was “inactive”. In the case of `C/C=C(\C)C(=O)N[C@@H](c1ccccc1)[C@@H](O)C(=O)O[C@H]1C[C@@]2(O)[C@@H](OC(=O)c3ccccc3)C3[C@](C)(C(=O)[C@H](OC(C)=O)C(=C1C)C2(C)C)[C@@H](O)C[C@H]1OC[C@@]31OC(C)=O` (stereo partly drawn), the outcome is reported as “inactive”. For `CCOc1cc(C=C2C(=O)NC(=O)NC2=O)ccc1OS(=O)(=O)c1ccccc1`, the outcome was “inactive”. In the case of `O=[N+]([O-])c1ccc(N2CCOCC2)c2ccncc12`, the outcome is reported as “inactive”. In the case of `Cn1cccc1/C=C1/C(=O)NC(=S)N(Cc2ccc(F)cc2)C1=O`, the outcome is reported as “inactive”. With `C=C(C)[C@@]12OC3(c4ccccc4)O[C@@H]1C1[C@@H]4O[C@]4(CO)[C@@H](O)[C@]4(O)C(=O)C(C)=C[C@H]4[C@@]1(O3)[C@H](C)[C@H]2OC(=O)/C=C/C=C/c1ccccc1` (stereo partly drawn) the outcome was “inactive”. `Cc1ccccc1-n1c(O)c(/C=N/N2CCOCC2)c(=O)[nH]c1=S` was tested, and the outcome was “inactive”. For `CC(=NCc1ccc(F)cc1)c1c(O)n(C)c(=O)n(C)c1=O`, the outcome was “inactive”. With `Cc1ccc(/C=C2/C(=O)NC(=O)N(CCc3ccc(F)cc3)C2=O)o1` the outcome was “inactive”. In the case of `N#Cc1c(N2CCNCC2)nc(-c2ccco2)c2c1CCCC2`, the outcome is reported as “inactive”. `CCOc1cc(CNCCc2c[nH]c3ccccc23)cc(Cl)c1OCC` was tested, and the outcome was “inactive”.

Each molecule was assayed against Potassium voltage-gated channel subfamily KQT member 1 (Homo sapiens) (UniProt P51787) (assay: KCNQ1 activators by electrophysiology – IonWorks patch clamp, KCNQ1-CHO cells, orthogonal assay for KCNQ1 potentiator project, confirmation (AID 493184)). Conditions: automated patch clamp current, at 10 µM.
Potassium voltage-gated channel subfamily KQT member 1 (Homo sapiens), sequence (P51787 whole entry, looked up): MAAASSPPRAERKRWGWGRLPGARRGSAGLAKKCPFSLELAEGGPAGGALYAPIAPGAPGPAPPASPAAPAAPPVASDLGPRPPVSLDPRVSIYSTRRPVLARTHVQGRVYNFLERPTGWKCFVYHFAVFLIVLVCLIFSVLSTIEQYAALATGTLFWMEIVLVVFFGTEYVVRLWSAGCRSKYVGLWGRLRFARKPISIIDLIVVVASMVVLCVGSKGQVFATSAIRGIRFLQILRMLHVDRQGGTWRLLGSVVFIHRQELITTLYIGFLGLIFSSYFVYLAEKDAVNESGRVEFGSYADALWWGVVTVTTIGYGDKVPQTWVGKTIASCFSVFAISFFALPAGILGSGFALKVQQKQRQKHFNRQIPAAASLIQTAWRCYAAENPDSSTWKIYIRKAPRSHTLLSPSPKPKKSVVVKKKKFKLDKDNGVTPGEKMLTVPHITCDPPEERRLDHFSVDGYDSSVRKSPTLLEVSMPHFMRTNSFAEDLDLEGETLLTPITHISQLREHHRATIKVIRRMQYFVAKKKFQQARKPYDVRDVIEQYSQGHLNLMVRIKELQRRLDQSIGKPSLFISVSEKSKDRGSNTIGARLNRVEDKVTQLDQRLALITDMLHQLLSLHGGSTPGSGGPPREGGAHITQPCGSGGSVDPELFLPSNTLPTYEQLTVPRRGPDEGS
Outline: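 Assay system – CHO cells carrying KCNQ1 · Medium – pH 7.4 external bath · Probe or stimulus – depolarizing pulse to +40 mV from -90 mV · Compound dosing – one dose, 10 µM final · Measured by – automated perforated-patch electrophysiology · Measure – % potentiation of steady-state current relative to pre-compound · Repeats – two replicates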
With `CN1CCN(c2cc(N3CCCC3)c([N+](=O)[O-])cc2F)CC1` the outcome was “inactive”. For `CC1(C)C[C@H]2C=C(C=O)[C@]3(C=O)C[C@]3(C)[C@H]2C1`, the outcome was “inactive”. For `O=c1c(C=NCCN2CCNCC2)c(O)n(C2CCCCC2)c(=O)n1C1CCCCC1`, the outcome was “inactive”. `COc1cc(-n2c(=S)[nH]c3ccccc3c2=O)c(Cl)cc1Cl` was tested, and the outcome was “inactive”. In the case of `c1ccc2c(c1)Sc1ccccc1N2CC1CN2CCC1CC2` (stereo not drawn), the outcome is reported as “inactive”. For `COc1ccc(C2NCc3ccc4c(c3-n3cccc32)OCO4)cc1O` (stereo not drawn), the outcome was “inactive”. With `COc1ccc(C(=O)OC2CC[C@@]3(C)C4CCC5[C@]6(O)CC(O)[C@@]7(O)C(CN8CC(C)CCC8[C@@]7(C)O)[C@]6(O)C[C@@]53O[C@]24O)cc1OC` (stereo partly drawn) the outcome was “inactive”. `Cc1ccccc1CC(=O)N(CCN(C)C)CC1CCCN(Cc2ccccc2F)C1` (stereo not drawn) was tested, and the outcome was “inactive”. In the case of `CC/C(=C\C=C\[C@@H]1C=C[C@@H]2CCC[C@H]2[C@@H]1C(=O)c1ccc[nH]1)[C@@H]1O[C@@H]([C@@H](C)C(=O)O)CC[C@@H]1C`, the outcome is reported as “inactive”. With `O=C1NC(=O)N(Cc2ccc(F)cc2)C(=O)/C1=C/c1cccs1` the outcome was “inactive”. For `Brc1ccc2c(c1)C(OC1CN3CCC1CC3)c1ccccc1CS2` (stereo not drawn), the outcome was “inactive”. For `C/C1=C\[C@@H](C)C/C=C/[C@H]2[C@@H]3O[C@]3(C)[C@@H](C)[C@H]3[C@H](Cc4c[nH]c5ccccc45)NC(=O)[C@]32C(=O)/C=C/C(=O)[C@@H]1O`, the outcome was “inactive”. In the case of `Cc1c(Cl)cccc1NC(=S)N1CC2CC(C1)c1cccc(=O)n1C2` (stereo not drawn), the outcome is reported as “inactive”. For `O=[N+]([O-])c1cccc(C2N3CCCN23)c1` (stereo not drawn), the outcome was “inactive”. For `CC(=O)OC(C)(C)/C=C/C(=O)C(C)(O)C1[C@H](O)C[C@@]2(C)C3CC=C4C(CC[C@@H](O)C4(C)C)[C@]3(CO)C(=O)C[C@]12C` (stereo partly drawn), the outcome was “inactive”. `COc1ccc2c(c1)/C(=C/c1cnc[nH]1)C(=O)N2` was tested, and the outcome was “inactive”. For `Nc1ncnc2c1ccn2[C@@H]1O[C@H](CO)[C@@H](O)[C@H]1O`, the outcome was “inactive”. `CCN(CC)C(=O)c1ccc(NC(=O)CSc2nnnn2-c2cc(OC)ccc2OC)cc1` was tested, and the outcome was “inactive”. For `CCOP(=S)(OCC)c1ccc(N(C)C)cc1`, the outcome was “inactive”. In the case of `CCOC(=O)C1C(=O)NC2(C)CC1c1cc(OC)ccc1O2` (stereo not drawn), the outcome is reported as “inactive”. `O=C(c1ccc(-c2ccccc2)cc1)C1CCCN(Cc2ccn[nH]2)C1` (stereo not drawn) was tested, and the outcome was “inactive”. For `O=C(O)c1cccc2c1NC(c1cccc([N+](=O)[O-])c1)C1CC(Sc3ccccc3[N+](=O)[O-])C(Cl)C21` (stereo not drawn), the outcome was “inactive”. For `CCOP1(=S)Oc2cc3c(cc2C(C(=O)OC)(C(F)(F)F)O1)OCO3` (stereo not drawn), the outcome was “inactive”. For `CC1(C)CSC(=NCc2ccccc2)N1`, the outcome was “inactive”. With `CN1CCC(c2c[nH]c3ccccc23)C1` (stereo not drawn) the outcome was “inactive”. With `N#CCCn1cc(C(=O)Nc2ccccc2Cl)c(-c2ccc(F)cc2)n1` the outcome was “inactive”. With `CC1=CC2/C=C(\C)CCC(O)C(O)/C=C/C(=O)C23C(=O)NC(CC(C)C)C3C1C` (stereo not drawn) the outcome was “inactive”. For `Cc1nc2ccccc2c(=O)n1/N=C/c1cc(Br)cc(Br)c1O`, the outcome was “inactive”. In the case of `C/C=C(\C)C(=O)N[C@@H](c1ccccc1)[C@@H](O)C(=O)O[C@H]1C[C@@]2(O)[C@@H](OC(=O)c3ccccc3)C3[C@](C)(C(=O)[C@H](OC(C)=O)C(=C1C)C2(C)C)[C@@H](O)C[C@H]1OC[C@@]31OC(C)=O` (stereo partly drawn), the outcome is reported as “inactive”. In the case of `CCOc1cc(C=C2C(=O)NC(=O)NC2=O)ccc1OS(=O)(=O)c1ccccc1`, the outcome is reported as “inactive”. With `O=[N+]([O-])c1ccc(N2CCOCC2)c2ccncc12` the outcome was “inactive”. For `Cn1cccc1/C=C1/C(=O)NC(=S)N(Cc2ccc(F)cc2)C1=O`, the outcome was “inactive”. `C=C(C)[C@@]12OC3(c4ccccc4)O[C@@H]1C1[C@@H]4O[C@]4(CO)[C@@H](O)[C@]4(O)C(=O)C(C)=C[C@H]4[C@@]1(O3)[C@H](C)[C@H]2OC(=O)/C=C/C=C/c1ccccc1` (stereo partly drawn) was tested, and the outcome was “inactive”. `Cc1ccccc1-n1c(O)c(/C=N/N2CCOCC2)c(=O)[nH]c1=S` was tested, and the outcome was “inactive”. With `CC(=NCc1ccc(F)cc1)c1c(O)n(C)c(=O)n(C)c1=O` the outcome was “inactive”. With `Cc1ccc(/C=C2/C(=O)NC(=O)N(CCc3ccc(F)cc3)C2=O)o1` the outcome was “inactive”. `N#Cc1c(N2CCNCC2)nc(-c2ccco2)c2c1CCCC2` was tested, and the outcome was “inactive”. For `CCOc1cc(CNCCc2c[nH]c3ccccc23)cc(Cl)c1OCC`, the outcome was “inactive”.

From PubChem BioAssay
